Most compounds without a hit are left out; they make up all but 4% or so of the library.
FN deposition inh: fibronectin deposition inhibition | AH1F fibroblasts, Alexa488-fibronectin deposition fluorescence, overnight | inhibition, % at 12.6 µM | 0.086% of 350,000 active;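 active means mean inhibition across replicates of 30% or more, regardless of how many single replicates reach that level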
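Assay system: AH1F fibroblasts / Quantity: 10000 cells per well / Medium: DMEM plus 2% serum, read in PBS / Reagent: labelled fibronectin 24 nM / Dosing: single dose, pinned / Times: 1 h cell attachment, overnight exposure to compound and label / Signal: fluorescence, ex 485 nm, em 525 nm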
rRNA inh HTS: inhibits bacterial ribosomal RNA function over humanized ribosomes; E. coli WT GFP vs humanized-ribosome RFP mutants, fluorescence, 24 h; active compounds read low; DMSO median 0, no signal -100; GFP signal change (wild-type ribosome), % (no concentration beside the values); 1.6% of 350,000 active; AID 720706;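 active means significant combined selectivity score with lowered wild-type GFP, culture density cut under 30%, mutant RFP and density less affected; inactive means any of these conditions unmet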
C2C12 statin: suppression of simvastatin myotoxicity; C2C12 myotubes + simvastatin, ATP luminescence, 48 h; scaled: DMSO 0, geranylgeraniol control 100; rescue of ATP level, % at 7.49 µM; 0.78% of 330,000 active; AID 602340;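 active means mean ATP rescue above about 67%, or every replicate alone reaching that limit, limit read from the data, passing the limit was not always enough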;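 further: myotubes were challenged with 10 µM simvastatin during compound exposure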
SIRT5 block: sirtuin-5 (human) deacylase inhibition. Q9NXA8. 1.1% of 330,000 active. AID 652115. inhibition, % at 15 µM. Purified SirT5, succinyl-peptide AMC, trypsin-coupled fluorescence; in the data active means inhibition above about 15%
E-selectin induc: induces E-selectin expression in human endothelial cells. P16581. HUVEC E-selectin immunofluorescence imaging; normalized: neutral wells 0, TNF-alpha wells 100. activation, % at 7.58 µM. 0.37% of 260,000 active. AID 686992;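 active means mean E-selectin-positive cell signal at least 10% of the positive control, reached in at least 60% of replicates, without over 20% cell loss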
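Read-out basis: % PE-positive cells; Test system: HUVEC primary endothelial cells; Technique: immunofluorescence imaging; Dosing: single-point compound dose.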
FGF22 binding: shifts melting point of recombinant human FGF22 | AID 651658 | Q9HCT0 | activity (Tm shift, normalised), % at 9.99 µM | recombinant FGF22 thermal shift, SYPRO orange fluorescence; percent of sucrose octasulfate shift, DMSO zero | 1.5% of 340,000 active;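 active means mean Tm shift, scaled 0 neutral to 100 positive control, at about 1.3% or above, every replicate too, limit read from the data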
Hits are given with their value; . = inactive; / = not tested or not shown.

SMILES | FN deposition inh | rRNA inh HTS | C2C12 statin | SIRT5 block | E-selectin induc | FGF22 binding
Nc1nc(CSc2ccc(Cl)cc2)nc(N2CCCCC2)n1 | . | . | / | 18 | . | .
CSc1ncccc1C(=O)Nc1nc2ccc(Oc3ccccc3)cc2s1 | . | / | . | . | / | 43.3
CCCc1cn(CC[C@@H]2CC[C@H](NC(=O)Cc3cccnc3)[C@@H](CO)O2)nn1 | . | . | . | . | . | .
CC(C)C#Cc1cnc2c(c1)C(=O)N([C@@H](C)CO)C[C@H](C)[C@H](CN(C)C(=O)Nc1cc(F)ccc1F)O2 | / | . | . | . | . | .
C[C@H](CO)N1C[C@H](C)[C@H](CN(C)Cc2ccncc2)Oc2ccc(NC(=O)NC3CCCCC3)cc2C1=O | . | . | . | . | . | .
CCOC(=O)c1ccc(NC(=O)CSc2nc3sc(C(=O)O)c(C)c3c(=O)[nH]2)cc1 | . | . | . | . | . | 43
Cc1ccc(S(=O)(=O)N(C)C[C@H]2OCCCC[C@H](C)Oc3ccc(N(C)C)cc3C(=O)N([C@@H](C)CO)C[C@@H]2C)cc1 | . | . | . | . | . | .
O=C(NCCCO)c1ccc2nc(-c3ccco3)c(-c3ccco3)nc2c1 | . | . | . | 15 | . | 43
COc1cccc(CN(CCC(C)C)S(=O)(=O)c2cc(Br)ccc2Br)c1 | . | . | . | 28.2 | . | .
NC(=S)N/N=C/c1ccc(-c2cc(Cl)ccc2Cl)o1 | / | -21 | . | . | / | .
CO[C@H]1CN(C)C(=O)c2ccc(NS(C)(=O)=O)cc2OC[C@H](C)N(Cc2ccccn2)C[C@@H]1C | . | . | / | . | . | .
COc1ccc2c3c(n(C)c2c1)[C@@H](CO)N(CC1CCCC1)CC31CCN(C(C)=O)CC1 | / | . | / | . | . | .
COc1cc2oc(=O)cc(C)c2c(OC)c1OC | . | . | / | . | . | 43.3
CC1=CC2(CO)C(=O)[C@]3(CO3)[C@H]1[C@H]1[C@]2(C)C=C(CO)C(=O)[C@]12CO2 | / | / | / | . | / | .
Cc1ccc(S(=O)(=O)Nc2ccc3c(c2)CC(=O)N([C@H](C)CO)C[C@@H](C)[C@@H](CN(C)Cc2ccc(Cl)c(Cl)c2)O3)cc1 | . | . | 116.2 | . | . | .
O=C(CN1CCOCC1)N1CCN(c2nnc(-c3ccccc3)c3ccccc23)CC1 | / | / | 114.5 | / | / | /
Cc1cc(C(=O)COC(=O)c2ccc(Br)o2)c(C)n1C | . | -22.9 | . | . | . | .
O=C(Nc1ccnn1C1CCN(C2CCCC2)CC1)c1ccccc1Cl | . | . | . | 27.5 | . | .
COc1cccc(S(=O)(=O)N[C@H]2CC[C@@H](CCn3cc(-c4ccccn4)nn3)O[C@H]2CO)c1 | / | . | . | . | . | .
CN1CCN(S(=O)(=O)c2cc([N+](=O)[O-])ccc2Cl)CC1 | . | . | / | . | . | 43.2
O=C(C[C@H]1CC[C@H]2[C@@H](COC[C@H](O)CN2C(=O)c2ccccc2F)O1)NCc1ccc(F)cc1 | . | . | . | . | . | .
O=C(COC(=O)/C=C/c1ccc(Cl)cc1)NCCC1=CCCCC1 | 32 | / | / | / | . | /
CC1(C)CC(NCCN2CCN(C3=CC(=C(C#N)C#N)CC(C)(C)C3)CC2)=CC(=C(C#N)C#N)C1 | . | . | / | . | / | 44.7
O=C(Nc1ccc(S(=O)(=O)N2CCOCC2)cc1)c1ccc(S(=O)(=O)N2CCOCC2)cc1 | . | . | . | . | . | .
CC=Cc1ccc2n(c1=O)C[C@@H]1[C@@H](CO)[C@H](C(=O)OC)N(C(C)=O)[C@H]21 (mixture of isomers) | / | . | . | . | . | .
Oc1ccc(/C=N/NC(=S)NCc2ccco2)cc1 | / | / | . | / | / | /
